STAT3 act: increases IL-6 driven STAT3 reporter signal; U3A cells, IL-6 STAT3-luciferase reporter, luminescence; 100% = signal with IL-6 EC80 alone; activation (% of control), % at 5.6 µM; hit rate 0.91% among 190,000;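 active = activation above the screen-wide mean of compound activation plus 3 SD, cut at about 130% in these data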;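 also: 0% = background luminescence of wells with medium and substrate only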
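Material: STAT1-lacking human U3A cells, STAT3 luciferase reporter | Benchmarks: IL-6-only wells as 100% reference | Probe or stimulus: IL-6 (33 ng/mL) | Timing: Compound 1 h, then IL-6 6 h at 37 °C | Detection: Luminescence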
STAT1 act: activators of IFN-gamma induced STAT1 signaling; NIH 3T3 STAT1-luciferase reporter, luminescence; 100% = IFN-gamma alone, no compound; activation (% of control), % at 5.5 µM; hit rate 2.6% among 200,000;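 active = activation above the screen-wide mean activation plus 3 SD, cut at about 130% in these data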;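 also: raw ratio to IFN-gamma control signal so 100% means no change and 0% no light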
STAT1 blocker: STAT1 signaling inhibition | NIH 3T3 STAT1-luciferase reporter, IFN-gamma, luminescence | AID 920 | hit rate 0.35% among 200,000 | inhibition, % at 5.5 µM;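 active = inhibition above a set limit, the mean inhibition across all tested compounds plus 3 SD, cut at about 34% in these data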;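 also: 0% = IFN-gamma with DMSO and 100% = IFN-gamma with 300 µM nifuroxazide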
NF-kB expr up: raises NF-kB expression in human neuronal cells; NF-kB reporter expression; active compounds read high; fold change at 12.5 µM; hit rate 1.6% among 190,000; AID 1239; in the data active = fold change above about 3.3
STAT3 blocker: STAT3 signaling inhibition; AID 862; inhibition, % at 5.5 µM; hit rate 0.89% among 190,000; U3A cells, IL-6 STAT3-luciferase reporter, luminescence; host cell line lacks STAT1;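 active = inhibition above the mean inhibition across all screened compounds plus 3 SD, cut at about 44% in these data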;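 also: 0% = DMSO only wells and 100% = 100 µM nifuroxazide control wells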
APP 5'UTR act: activates APP 5'UTR luciferase reporter. SH-SY5Y APP 5'UTR luciferase reporter, luminescence; zero percent = DMSO vehicle wells. activation, % at 2 µM. hit rate 1% among 190,000;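 active = activation above a set limit, based on mean plus 3 SD of controls, cut at about 140% in these data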
Starred values were filed as active, the others as inactive. This is a sample that favours compounds with a hit; in the whole collection about 4.9% have one here.

What do the screens show for `Cc1nc(-c2ccc(NC(=O)CC(C)C)cc2)cs1`?
STAT3 act: 79; STAT1 act: 129*; STAT1 blocker: -32; NF-kB expr up: 1.1; STAT3 blocker: 27; APP 5'UTR act: 41

How did O=C(Nc1ccccc1F)c1ccc([N+](=O)[O-])s1 do in these assays?
STAT3 act: 97; STAT1 act: 98; STAT1 blocker: 2; NF-kB expr up: 3.5*; STAT3 blocker: 5; APP 5'UTR act: 13

Results for O=C1OC(C(=O)NCc2ccccc2)Cc2ccccc21 (configuration not stated) ?
STAT3 act: 100; STAT1 act: 105; STAT1 blocker: -7; NF-kB expr up: 1.4; STAT3 blocker: 4; APP 5'UTR act: 8

What do the screens show for `CCc1ccc(C(=O)Nc2cc3c(cc2Cl)OCCCO3)cc1`?
STAT3 act: 91; STAT1 act: 150*; STAT1 blocker: -54; NF-kB expr up: 4.6*; STAT3 blocker: 15; APP 5'UTR act: 89

How did COc1cc(C(c2c(C)[nH][nH]c2=O)c2c(C)[nH][nH]c2=O)ccc1OCc1ccc([N+](=O)[O-])cc1 do in these assays?
STAT3 act: 117; STAT1 act: 111; STAT1 blocker: -19; NF-kB expr up: 3.8*; STAT3 blocker: -20

How did O=C(CSc1ccccn1)NC1CCCC1 do in these assays?
STAT3 act: 97; STAT1 act: 97; STAT1 blocker: 3; NF-kB expr up: 1.2; STAT3 blocker: 6; APP 5'UTR act: 9

What do the screens show for `CN(C)c1ccc(Nc2nc(-c3cccnc3)cs2)cc1`?
STAT3 act: 110; STAT1 act: 147*; STAT1 blocker: -52; NF-kB expr up: 4.3*; STAT3 blocker: -6; APP 5'UTR act: 188*

Results for COCCNc1cc(C)nc2cc(-c3ccc(C)cc3)nn12 ?
STAT3 act: 92; STAT1 act: 119; STAT1 blocker: -23; NF-kB expr up: 1.5; STAT3 blocker: 12; APP 5'UTR act: 4

Results for C=CCN1C(=O)CSc2ccc(C(=O)NCc3cccs3)cc21 ?
STAT3 act: 101; STAT1 act: 96; STAT1 blocker: 3; NF-kB expr up: 0.94; STAT3 blocker: 0; APP 5'UTR act: -9

How did CSCCNC(=O)c1ccc(C(C)(C)C)cc1 do in these assays?
STAT3 act: 99; STAT1 act: 98; STAT1 blocker: 2; NF-kB expr up: 5.4*; STAT3 blocker: 4; APP 5'UTR act: -5

What do the screens show for `CCN(CC)CCn1c2ccccc2c2cnc(N)c(C#N)c21`?
STAT3 act: 169*; STAT1 act: 176*; STAT1 blocker: -83; NF-kB expr up: 0.89; STAT3 blocker: -74; APP 5'UTR act: -19

What do the screens show for `COc1cc(N=CC2=C(O)c3ccccc3C2=O)cc(OC)c1`?
STAT3 act: 89; STAT1 act: 148*; STAT1 blocker: -53; NF-kB expr up: 1.3; STAT3 blocker: 16; APP 5'UTR act: 25

What do the screens show for `Cc1nc(NC2=NCN(CCN3CCOCC3)CN2)nc2c(C)cccc12`?
STAT3 act: 176*; STAT1 act: 100; STAT1 blocker: 0; STAT3 blocker: -89; APP 5'UTR act: 36

What do the screens show for `COc1ccc(C2=C(C#N)C(=O)OC2)cc1`?
STAT3 act: 97; STAT1 act: 68; STAT1 blocker: 36*; NF-kB expr up: 1.1; STAT3 blocker: 6; APP 5'UTR act: 2

How did CC(=O)c1c(C)[nH]c(C(=O)OCCOc2ccccc2)c1C do in these assays?
STAT3 act: 31; STAT1 act: 53; STAT1 blocker: 50*; NF-kB expr up: 2.5; STAT3 blocker: 84*; APP 5'UTR act: 212*

How did O=c1oc2ccccc2c(O)c1C=NCc1ccccn1 do in these assays?
STAT3 act: 94; STAT1 act: 105; STAT1 blocker: -5; NF-kB expr up: 1.1; STAT3 blocker: 10; APP 5'UTR act: 14

Results for Cc1c(C(=O)OCCOC(C)C)[nH]c2c1C(=O)CC(c1ccco1)C2 (configuration not stated) ?
STAT3 act: 126; STAT1 act: 110; STAT1 blocker: -9; NF-kB expr up: 3.5*; STAT3 blocker: -32; APP 5'UTR act: -96

What do the screens show for `O=C(COC(=O)c1cccc(C(F)(F)F)c1)NCc1ccccc1`?
STAT3 act: 91; STAT1 act: 93; STAT1 blocker: 8; NF-kB expr up: 1.2; STAT3 blocker: 10; APP 5'UTR act: -19

Bioassay records: PubChem BioAssay, several laboratories
